From ChEMBL document CHEMBL1143595, “Synthesis and activity of substituted anthraquinones against a human filarial parasite, Brugia malayi” (2005)

Tests used:
Brugia malayi [1] = experiment: Antifilarial activity against Brugia malayi (female) at 5 ppm in the first 5 days (100% mortality); assay type: functional; settings: 120 h
Brugia malayi [2] = experiment: Compound causing 100% mortality of Brugia malayi female adult worms at 12.5 ppm concentration; assay type: functional
How it was run: (§1)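 Dose-response on adult female B. malayi in RPMI 1640 with penicillin/streptomycin. Concentrations ranged from 50 to 3.12 ppm, with compounds delivered in DMSO; solvent controls received 2% DMSO. Movement and mortality were monitored daily. Read-out was days to 100% worm mortality at each concentration.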

Brugia malayi [3] = experiment: Compound causing 100% mortality of Brugia malayi female adult worms at 6.25 ppm concentration; assay type: functional; how it was run: as §1
Brugia malayi [4] = experiment: Compound causing 100% mortality of Brugia malayi female adult worms at 25 ppm concentration; assay type: functional; how it was run: as §1
Brugia malayi [5] = experiment: Antifilarial activity against Brugia malayi (male) at 5 ppm in the first 5 days (100% mortality); assay type: functional; settings: 120 h
Brugia malayi [6] = experiment: Compound causing 100% mortality of Brugia malayi female adult worms at 50 ppm concentration; assay type: functional; how it was run: as §1
Brugia malayi [7] = experiment: Compound causing 100% mortality of Brugia malayi female adult worms at 3.125 ppm concentration; assay type: functional; how it was run: as §1
Brugia malayi [8] = experiment: Antifilarial activity against Brugia malayi (female) at 5 ppm in the first 5 days (100% mortality); NM=No Mortality; assay type: functional, organism-based
Brugia malayi [9] = experiment: Antifilarial activity of anthraquinone against Brugia malayi (female) at 5 ppm in the first 5 days (100% mortality); assay type: functional; settings: 120 h
Brugia malayi [10] = experiment: Compound causing 100% mortality of Brugia malayi female adult worms at 3.125 ppm concentration; no mortality; assay type: functional, organism-based; how it was run: as §1

COc1c(C)cc2c(c1OC)C(=O)c1ccccc1C2=O
mortality at 5 ppm (Brugia malayi [1]): 11%

Cc1cc2c(c(O)c1O)C(=O)c1ccccc1C2=O
Mortality (Brugia malayi [2]): 4 days | Mortality (Brugia malayi [3]): 5 days | Mortality (Brugia malayi [4]): 3 days | mortality at 5 ppm (Brugia malayi [1]): 5% | mortality at 5 ppm (Brugia malayi [5]): 6% | Mortality (Brugia malayi [6]): 1 days | Mortality (Brugia malayi [7]): 6 days

O=C1c2cc(O)c(O)cc2C(=O)c2c(O)cccc21
mortality at 5 ppm (Brugia malayi [1]): 5%

COc1c(C)cc2c(c1O)C(=O)c1ccccc1C2=O
Mortality (Brugia malayi [8]): No mortality

O=C1c2cccc(O)c2C(=O)c2c(O)ccc(O)c21
mortality at 5 ppm (Brugia malayi [1]): 9%

O=C1c2ccc(O)c(O)c2C(=O)c2cccc(O)c21
mortality at 5 ppm (Brugia malayi [1]): 9%

O=C1c2ccccc2C(=O)c2c1cc(O)c(O)c2O
Mortality (Brugia malayi [2]): 4 days | Mortality (Brugia malayi [3]): 5 days | Mortality (Brugia malayi [4]): 4 days | mortality at 5 ppm (Brugia malayi [1]): 5% | Mortality (Brugia malayi [6]): 2 days | Mortality (Brugia malayi [7]): 5 days

Cc1c(O)c(O)cc2c1C(=O)c1ccccc1C2=O
mortality at 5 ppm (Brugia malayi [9]): 7%

COc1c(C)cc2c(c1O)C(=O)c1c(O)cccc1C2=O
Mortality (Brugia malayi [2]): 4 days | Mortality (Brugia malayi [3]): 8 days | Mortality (Brugia malayi [4]): 2 days | Mortality (Brugia malayi [10]): no mortality | Mortality (Brugia malayi [6]): 1 days | Mortality (Brugia malayi [8]): No mortality

COc1cccc2c1C(=O)c1c(cc(C)c(OC)c1O)C2=O
mortality at 5 ppm (Brugia malayi [1]): 7%

Cc1c(O)c(O)cc2c1C(=O)c1c(O)cccc1C2=O
mortality at 5 ppm (Brugia malayi [1]): 3% | mortality at 5 ppm (Brugia malayi [5]): 5%

O=C1c2cccc(O)c2C(=O)c2c1ccc(O)c2O
mortality at 5 ppm (Brugia malayi [1]): 14%

O=C1c2ccccc2C(=O)c2c1ccc(O)c2O [ATHRAQUINONES A]
mortality at 5 ppm (Brugia malayi [1]): 5%

O=C1c2cc(O)cc(O)c2C(=O)c2cccc(O)c21
mortality at 5 ppm (Brugia malayi [1]): 7%

O=C1c2ccccc2C(=O)c2c(O)ccc(O)c21 [QUINIZARIN]
mortality at 5 ppm (Brugia malayi [1]): 10%

COc1cc2c(c(C)c1OC)C(=O)c1c(O)cccc1C2=O
mortality at 5 ppm (Brugia malayi [1]): 9%

O=C1c2cc(O)c(O)c(O)c2C(=O)c2cccc(O)c21
mortality at 5 ppm (Brugia malayi [1]): 5% | mortality at 5 ppm (Brugia malayi [5]): 6%

O=C1c2ccccc2C(=O)c2c(O)cc(O)cc21
Mortality (Brugia malayi [8]): No mortality

CCCSc1ccc2[nH]c(NC(=O)OC)nc2c1 [ALBENDAZOLE]
mortality at 5 ppm (Brugia malayi [1]): 16% | mortality at 5 ppm (Brugia malayi [5]): 9%

Cc1cc2c(c(O)c1O)C(=O)c1c(O)cccc1C2=O
Mortality (Brugia malayi [2]): 4 days | Mortality (Brugia malayi [3]): 5 days | Mortality (Brugia malayi [4]): 3 days | mortality at 5 ppm (Brugia malayi [1]): 5% | Mortality (Brugia malayi [10]): no mortality | mortality at 5 ppm (Brugia malayi [5]): 5% | Mortality (Brugia malayi [6]): 2 days
